In general, inhibition refers to the change of the read-out against control, counted positive when it falls. As usually defined, the IC50 is the concentration at which inhibition is half-maximal.

The source made the active and inactive calls. The rule behind the calls is not given here.

33 compounds from ChEMBL document CHEMBL1124914, “Novel inhibitors of human renin. Cyclic peptides based on the tetrapeptide sequence Glu-D-Phe-Lys-D-Trp” (J Med Chem, 1990) can be followed below.

Test [1] concerns the target T1, Renin (Homo sapiens) (UniProt P00797).
T1 sequence (whole entry): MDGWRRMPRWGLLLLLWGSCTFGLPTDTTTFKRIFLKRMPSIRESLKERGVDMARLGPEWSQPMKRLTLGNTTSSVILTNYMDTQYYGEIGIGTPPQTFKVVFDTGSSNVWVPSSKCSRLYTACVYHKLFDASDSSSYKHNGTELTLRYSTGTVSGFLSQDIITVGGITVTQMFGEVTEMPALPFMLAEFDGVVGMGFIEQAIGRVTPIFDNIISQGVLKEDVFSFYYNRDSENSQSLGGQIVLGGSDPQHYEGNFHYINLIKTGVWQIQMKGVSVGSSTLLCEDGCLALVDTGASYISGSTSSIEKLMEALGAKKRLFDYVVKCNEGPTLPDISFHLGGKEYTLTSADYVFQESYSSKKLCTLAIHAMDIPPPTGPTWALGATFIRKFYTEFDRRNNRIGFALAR
The test is described as follows: Tested for inhibition against human renin at a concentration of 100 uM. A digest of the protocol:
(§1)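 Partially purified human renal renin with human angiotensinogen partially purified from volunteer plasma (ammonium sulfate fractionation, DEAE-Sephacel). Final mix: 50 mM phosphate pH 7.0, 3 mM EDTA, 3 mM 8-hydroxyquinoline, 0.5 mM PMSF, 0.1% azide, 0.1% BSA, 1% DMSO. […] Incubation 120 min at 30 °C, stopped on ice. Angiotensin I measured by radioimmunoassay; percent inhibition of vehicle control rate.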

Test [2] has as its target T1, Renin (Homo sapiens). Nature of the test: Tested for inhibition against human renin at a concentration of 100 uM; Inactive. A digest of the protocol:
as §1

The target in test [3] is T2, Renin (Homo sapiens, UniProt P00797).
T2 sequence (P00797 whole entry): T1 sequence (whole entry)
Nature of the test: Inhibitory activity against human renin. The method, boiled down:
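Partially purified human renal renin with human angiotensinogen partially purified from volunteer plasma (ammonium sulfate fractionation, DEAE-Sephacel). Final mix: 50 mM phosphate pH 7.0, 3 mM EDTA, 3 mM 8-hydroxyquinoline, 0.5 mM PMSF, 0.1% azide, 0.1% BSA, 1% DMSO. Incubation 120 min at 30 °C, stopped on ice. Angiotensin I measured by radioimmunoassay; percent inhibition of vehicle control rate.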

The target in test [4] is Renin (Sus scrofa). Nature of the test: Inhibitory activity against porcine renin.
Test [5] has as its target T1, Renin (Homo sapiens). The test is described as follows: Ratio of inhibitory activity of porcine renin to that of human renin. The following applies: Sus scrofa.
Test [6] deals with T1, Renin (Homo sapiens). Nature of the test: Tested for inhibition against human renin at a concentration of 1 uM. A digest of the protocol: as §1
The target in test [7] is T1, Renin (Homo sapiens). The test is described as follows: Tested for inhibition against human renin at a concentration of 10 uM. A digest of the protocol: as §1

In test [1], `CC(C)(C)OC(=O)N[C@@H]1CCC(=O)N([C@@H](CCCCN)C(=O)NCCc2c[nH]c3ccccc23)C(=O)[C@@H](Cc2ccccc2)NC1=O` registered an inhibition of 79%. As for `CC(C)(C)OC(=O)N[C@@H]1CCC(=O)N([C@@H](CCCCN)C(N)=O)C(=O)[C@@H](Cc2ccccc2)NC1=O`, the inhibition entry in test [2] was “inactive”. In test [1], `CC(Cc1c[nH]c2ccccc12)NC(=O)[C@H](CCCCN)N1C(=O)CC[C@@H](NC(=O)OC(C)(C)C)C(=O)N[C@H](Cc2ccccc2)C1=O` (some centres not stated) displayed an inhibition of 33%.

With `CCC(Cc1c[nH]c2ccccc12)NC(=O)[C@H](CCCCN)N1C(=O)CC[C@@H](NC(=O)OC(C)(C)C)C(=O)N[C@H](Cc2ccccc2)C1=O` (some centres not stated), the inhibition in test [1] was determined as 41%. Consider `COC(=O)[C@H](CCCCN)N1C(=O)CC[C@@H](NC(=O)OC(C)(C)C)C(=O)N[C@H](Cc2ccccc2)C1=O`, for which, in test [2], the inhibition entry was “inactive”. In the case of `CC[C@@H](C)[C@H](NC(=O)C(Cc1c[nH]c2ccccc12)NC(=O)[C@H](CCCCN)N1C(=O)CC[C@@H](NC(=O)OCc2ccccc2)C(=O)N[C@H](Cc2ccccc2)C1=O)C(=O)NC` (stereo in doubt), the IC50 in test [3] is 810 nM. In the case of `COC(=O)C(CCSC)NC(=O)[C@H](CC(C)C)NC(=O)C(Cc1c[nH]c2ccccc12)NC(=O)[C@H](CCCCN)N1C(=O)CC[C@@H](NC(=O)OCc2ccccc2)C(=O)N[C@H](Cc2ccccc2)C1=O` (stereo in doubt), the IC50 in test [3] was 450 nM.

Compound `COC(=O)[C@@H](CCSC)NC(=O)[C@H](CC(C)C)NC(=O)C(Cc1c[nH]c2ccccc12)NC(=O)[C@H](CCCCN)N1C(=O)CC[C@@H](NC(=O)OCc2ccccc2)C(=O)N[C@H](Cc2ccccc2)C1=O` (stereo in doubt) showed an IC50 in test [3] of 290 nM. Turning to `CC(C)CCNC(=O)C(Cc1c[nH]c2ccccc12)NC(=O)[C@H](CCCCN)N1C(=O)CC[C@@H](NC(=O)COc2ccccc2)C(=O)N[C@H](Cc2ccccc2)C1=O` (stereo in doubt), the IC50 in test [3] is 430 nM; in test [4], 8200 nM. Also, the Ratio in test [5] is 19.2. Compound `CCC(C)CN[C@@H]1CCC(=O)N([C@@H](CCCCN)C(=O)NC(Cc2c[nH]c3ccccc23)C(=O)NCCC(C)C)C(=O)[C@@H](Cc2ccccc2)NC1=O` (stereo in doubt) had an IC50 in test [3] of 130 nM. Regarding `CC(C)CCNC(=O)C(Cc1c[nH]c2ccccc12)NC(=O)[C@H](CCCCN)N1C(=O)CC[C@@H](N)C(=O)N[C@H](Cc2ccccc2)C1=O` (stereo in doubt), the IC50 in test [3] is 710 nM; in test [4], 46000 nM. For the same compound, in test [5], the Ratio stood at 64.7. Take `CCNC(=O)[C@H](CC(C)C)NC(=O)C(Cc1c[nH]c2ccccc12)NC(=O)[C@H](CCCCN)N1C(=O)CC[C@@H](NC(=O)OCc2ccccc2)C(=O)N[C@H](Cc2ccccc2)C1=O` (stereo in doubt): half-maximal inhibition in test [3] (IC50) required 850 nM. On the same count and under the same terms, with `CC(C)(C)CNC(=O)C(Cc1c[nH]c2ccccc12)NC(=O)[C@H](CCCCN)N1C(=O)CC[C@@H](NC(=O)OCc2ccccc2)C(=O)N[C@H](Cc2ccccc2)C1=O` (stereo in doubt) the figure was 1700 nM; with `CNC(=O)[C@H](CC(C)C)NC(=O)C(Cc1c[nH]c2ccccc12)NC(=O)[C@H](CCCCN)N1C(=O)CC[C@@H](NC(=O)OCc2ccccc2)C(=O)N[C@H](Cc2ccccc2)C1=O` (stereo in doubt), 340 nM; with `CC(C)CCNC(=O)C(Cc1c[nH]c2ccccc12)NC(=O)[C@H](CCCCN)N1C(=O)CC[C@@H](NCc2c[nH]c3ccccc23)C(=O)N[C@H](Cc2ccccc2)C1=O` (stereo in doubt), 1900 nM. For the compound `CC(C)CCNC(=O)C(Cc1c[nH]c2ccccc12)NC(=O)[C@H](CCCCN)N1C(=O)CC[C@@H](NC(=O)OC(C)(C)C)C(=O)N[C@H](Cc2ccccc2)C1=O` (stereo in doubt), the IC50 in test [3] stood at 210 nM; in test [4], 8500 nM. Further, the Ratio in test [5] was 40.4. On the same counts, the results for `CC(C)CCNC(=O)C(Cc1c[nH]c2ccccc12)NC(=O)[C@H](CCCCN)N1C(=O)CC[C@@H](NCC(C)(C)C)C(=O)N[C@H](Cc2ccccc2)C1=O` (stereo in doubt) are 63 nM, 7100 nM and 113. Turning to `CC(=O)NCSC[C@@H]1NC(=O)[C@@H](CC(C)C)NC(=O)C(Cc2c[nH]c3ccccc23)NC(=O)[C@@H](CSCNC(C)=O)NC(=O)[C@H](Cc2ccccc2)NC1=O` (stereo in doubt), the inhibition in test [1] is 56%. For the compound `CC(=O)NCSC[C@H]1NC(=O)[C@H](Cc2ccccc2)NC(=O)CN(C)C(=O)[C@@H](CC(C)C)NC(=O)C(Cc2c[nH]c3ccccc23)NC1=O` (stereo in doubt), the inhibition entry in test [2] is “inactive”. On the same count and under the same terms, as for `CC(=O)NCSC[C@H]1NC(=O)[C@H](Cc2ccccc2)NC(=O)CNC(=O)[C@@H](CC(C)C)NC(=O)C(Cc2c[nH]c3ccccc23)NC1=O` (stereo in doubt), the entry is “inactive”. Consider `CC(=O)NCSC[C@H]1NC(=O)[C@H](Cc2ccccc2)NC(=O)[C@@H]2CCCN2C(=O)[C@@H](CC(C)C)NC(=O)C(Cc2c[nH]c3ccccc23)NC1=O` (stereo in doubt), for which the inhibition in test [1] came out at 38%. For `CC(C)CCNC(=O)C(Cc1c[nH]c2ccccc12)NC(=O)[C@H](CCCCN)N1C(=O)CC[C@@H](NC(C)C)C(=O)N[C@H](Cc2ccccc2)C1=O` (stereo in doubt), the inhibition in test [1] was 93%; in test [6], 30%.

As to `CC(C)C[C@H]1NC(=O)C(Cc2c[nH]c3ccccc23)NC(=O)[C@@H](CCCCN)N(C(=O)[C@@H](N)Cc2ccccc2)C1=O` (stereo in doubt), in test [2], the inhibition result is “inactive”. Same read-out and setting: with `CC(C)C[C@H]1NC(=O)C(Cc2c[nH]c3ccccc23)NC(=O)[C@@H](CCCCN)N(C(=O)[C@H](Cc2ccccc2)NC(=O)OCc2ccccc2)C1=O` (stereo in doubt) the entry was “inactive”. On to `COC(=O)C(Cc1c[nH]c2ccccc12)NC(=O)[C@H](CCCCN)N1C(=O)CC[C@@H](NC(=O)OCc2ccccc2)C(=O)N[C@H](Cc2ccccc2)C1=O` (stereo in doubt), for which the inhibition in test [1] was 69.2%. Still for that read-out and setting: with `COC(=O)[C@@H](NC(=O)C(Cc1c[nH]c2ccccc12)NC(=O)[C@H](CCCCN)N1C(=O)CC[C@@H](NC(=O)OCc2ccccc2)C(=O)N[C@H](Cc2ccccc2)C1=O)C1CCCCC1` (stereo in doubt) the figure was 67%.

Turning to `COC(=O)[C@@H]1CCCN1C(=O)[C@H](CC(C)C)NC(=O)C(Cc1c[nH]c2ccccc12)NC(=O)[C@H](CCCCN)N1C(=O)CC[C@@H](NC(=O)OCc2ccccc2)C(=O)N[C@H](Cc2ccccc2)C1=O` (stereo in doubt), in test [7], the inhibition worked out at 76%. In the case of `COC(=O)[C@H](CC(C)C)NC(=O)C(Cc1c[nH]c2ccccc12)NC(=O)[C@@H](CCCCN)N1C(=O)C[C@H](NC(=O)OCc2ccccc2)C(=O)N[C@H](Cc2ccccc2)C1=O` (stereo in doubt), in test [1], the inhibition came out at 32%. With `COC(=O)[C@H](CC(C)C)NC(=O)C(Cc1c[nH]c2ccccc12)NC(=O)[C@@H](CCCN)N1C(=O)C[C@H](NC(=O)OCc2ccccc2)C(=O)N[C@H](Cc2ccccc2)C1=O` (stereo in doubt), the inhibition entry in test [2] was “inactive”. In the case of `COC(=O)[C@H](CC(C)C)NC(=O)C(Cc1c[nH]c2ccccc12)NC(=O)[C@@H]1CCC(=O)N[C@H](CCCCNC(=O)OCc2ccccc2)C(=O)N[C@@H](Cc2ccccc2)C(=O)N1` (stereo in doubt), the inhibition entry in test [2] was “inactive”. Take `COC(=O)[C@H](CC(C)C)NC(=O)C(Cc1c[nH]c2ccccc12)NC(=O)[C@H](CCCCN)N1C(=O)CSC[C@@H](NC(=O)OCc2ccccc2)C(=O)N[C@H](Cc2ccccc2)C1=O` (stereo in doubt): the inhibition in test [1] worked out at 53%. Still for that read-out and setting: with `COC(=O)[C@H](CC(C)C)NC(=O)C(Cc1c[nH]c2ccccc12)NC(=O)[C@H](CCCN)N1C(=O)CC[C@H](NC(=O)OCc2ccccc2)C(=O)N[C@@H](Cc2ccccc2)C1=O` (stereo in doubt) the figure was 42%; with `COC(=O)[C@H](CCSC)NC(=O)[C@H](CC(C)C)NC(=O)C(Cc1c[nH]c2ccccc12)NC(=O)[C@H](CS)NC(=O)[C@H](Cc1ccccc1)NC(=O)[C@H](CS)NC(=O)OC(C)(C)C` (stereo in doubt), 22%.
